{"source": "ChEMBL document CHEMBL1140904", "about": "“Synthesis and analysis of novel glycerolipids for the treatment of metabolic syndrome” (J Med Chem, 2009)", "key": {"[1]": {"tested_on": "Rattus norvegicus", "assay": "Effect on fatty acid composition in Wistar rat assessed as change in liver PUFA level at dose equivalent to 85 umol of tetradecylthioacetic acid, po after 6 days", "format": "functional", "in_short": "(§1)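 Male Wistar rats were gavaged once daily for 6 days with compound in 0.5% CMC at 85 or 250 µmol TTA-equivalent per animal. Controls received palmitic acid. Liver was homogenized in 0.25 M sucrose/10 mM HEPES pH 7.4/1 mM EDTA at 0-4 °C. Lipids were extracted with chloroform:methanol 2:1 and spiked with 21:0 internal standard. Fatty acids were BF3-methanol transesterified and quantified as wt%. Values are mean ± SD, n=5.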"}, "[2]": {"tested_on": "Rattus norvegicus", "assay": "Induction of PPAR-alpha-regulated HMG-CoA synthase activity in po dosed Wistar rat after 6 days", "format": "functional, organism-based", "in_short": "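Wistar rats were gavaged daily for 6 days at 85 or 250 µmol TTA-equivalent in 0.5% CMC, with palmitic acid controls. HMG-CoA synthase activity was assayed in the liver postnuclear fraction by the Clinkenbeard method. Mean ± SD, 5 rats/group.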"}, "[3]": {"tested_on": "Rattus norvegicus", "assay": "Effect on fatty acid composition in Wistar rat assessed as change in liver saturated fatty acid level at dose equivalent to 250 umol of tetradecylthioacetic acid, po after 6 days", "format": "functional", "in_short": "as §1"}, "[4]": {"tested_on": "Rattus norvegicus", "assay": "Effect on fatty acid composition in Wistar rat assessed as change in plasma 18;2, n-6 level at dose equivalent to 250 umol of tetradecylthioacetic acid, po after 6 days", "format": "functional"}, "[5]": {"tested_on": "Rattus norvegicus", "assay": "Effect on fatty acid composition in Wistar rat assessed as change in liver 18;2, n-6 level at dose equivalent to 250 umol of tetradecylthioacetic acid, po after 6 days", "format": "functional", "in_short": "as §1"}, "[6]": {"tested_on": "Rattus norvegicus", "assay": "Induction of PPAR-alpha-regulated CPT2 activity in po dosed Wistar rat after 6 days", "format": "functional, organism-based", "in_short": "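Wistar rats were dosed orally for 6 days (85 or 250 µmol TTA-equivalent in 0.5% CMC; palmitic acid controls). CPT-II activity was measured in the liver mitochondrial fraction, prepared from sucrose/HEPES pH 7.4/EDTA homogenate at 0-4 °C. Means ± SD from 5 rats per group.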"}, "[7]": {"tested_on": "Rattus norvegicus", "assay": "Decrease in plasma cholesterol level in po dosed Wistar rat after 6 days", "format": "functional, organism-based", "in_short": "(§2)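 Male Wistar rats (170-210 g), housed in pairs with chow and water, were gavaged once daily for 6 days with test lipid in 0.5% (w/v) carboxymethylcellulose at 85 or 250 µmol TTA-equivalent per animal. Controls received palmitic acid in CMC. Plasma triacylglycerol and cholesterol were measured with an enzymatic kit, and liver levels were also determined. Values are mean ± SD, n=5 rats.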"}, "[8]": {"tested_on": "Rattus norvegicus", "assay": "Effect on fatty acid composition in Wistar rat assessed as change in plasma PUFA level at dose equivalent to 85 umol of tetradecylthioacetic acid, po after 6 days", "format": "functional"}, "[9]": {"tested_on": "Rattus norvegicus", "assay": "Effect on fatty acid composition in Wistar rat assessed as change in plasma saturated fatty acid level at dose equivalent to 85 umol of tetradecylthioacetic acid, po after 6 days", "format": "functional"}, "[10]": {"tested_on": "Rattus norvegicus", "assay": "Effect on fatty acid composition in Wistar rat assessed as change in liver 18;2, n-6 level at dose equivalent to 85 umol of tetradecylthioacetic acid, po after 6 days", "format": "functional", "in_short": "as §1"}, "[11]": {"tested_on": "Rattus norvegicus", "assay": "Induction of PPAR-alpha-regulated fatty acyl-CoA oxidase activity in po dosed Wistar rat after 6 days", "format": "functional, organism-based", "in_short": "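Rats were dosed by gastric intubation for 6 days at 85 or 250 µmol TTA-equivalent in 0.5% CMC, with palmitic acid controls. Fatty acyl-CoA oxidase was measured in the liver postnuclear fraction by a coupled assay, following H2O2 production as the rise in dichlorofluorescein absorbance with palmitoyl-CoA. Mean ± SD, n=5.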"}, "[12]": {"tested_on": "Rattus norvegicus", "assay": "Effect on fatty acid composition in Wistar rat assessed as change in liver PUFA level at dose equivalent to 250 umol of tetradecylthioacetic acid, po after 6 days", "format": "functional", "in_short": "as §1"}, "[13]": {"tested_on": "Rattus norvegicus", "assay": "Effect on fatty acid composition in Wistar rat assessed as change in liver saturated fatty acid level at dose equivalent to 85 umol of tetradecylthioacetic acid, po after 6 days", "format": "functional", "in_short": "as §1"}, "[14]": {"tested_on": "Rattus norvegicus", "assay": "Effect on fatty acid composition in Wistar rat assessed as change in plasma PUFA level at dose equivalent to 250 umol of tetradecylthioacetic acid, po after 6 days", "format": "functional"}, "[15]": {"tested_on": "Rattus norvegicus", "assay": "Effect on fatty acid composition in Wistar rat assessed as change in liver LCPUFA, n-6 level at dose equivalent to 250 umol of tetradecylthioacetic acid, po after 6 days", "format": "functional", "in_short": "as §1"}, "[16]": {"tested_on": "Rattus norvegicus", "assay": "Effect on fatty acid composition in Wistar rat assessed as change in plasma LCPUFA, n-6 level at dose equivalent to 250 umol of tetradecylthioacetic acid, po after 6 days", "format": "functional"}, "[17]": {"tested_on": "Rattus norvegicus", "assay": "Effect on fatty acid composition in Wistar rat assessed as change in plasma MUFA level at dose equivalent to 250 umol of tetradecylthioacetic acid, po after 6 days", "format": "functional"}, "[18]": {"tested_on": "Rattus norvegicus", "assay": "Decrease in plasma triacylglycerol level in po dosed Wistar rat after 6 days", "format": "functional, organism-based", "in_short": "as §2"}, "[19]": {"tested_on": "Rattus norvegicus", "assay": "Effect on fatty acid composition in Wistar rat assessed as change in liver LCPUFA, n-6 level at dose equivalent to 85 umol of tetradecylthioacetic acid, po after 6 days", "format": "functional", "in_short": "as §1"}, "[20]": {"tested_on": "Rattus norvegicus", "assay": "Effect on fatty acid composition in Wistar rat assessed as change in plasma saturated fatty acid level at dose equivalent to 250 umol of tetradecylthioacetic acid, po after 6 days", "format": "functional"}, "[21]": {"tested_on": "Rattus norvegicus", "assay": "Effect on fatty acid composition in Wistar rat assessed as change in plasma LCPUFA, n-6 level at dose equivalent to 85 umol of tetradecylthioacetic acid, po after 6 days", "format": "functional"}, "[22]": {"tested_on": "Liver", "assay": "Drug concentration in Wistar rat liver assessed as tetradecylthioacetic acid at dose equivalent to 85 umol of tetradecylthioacetic acid, po after 6 days", "format": "ADME, organism-based", "conditions": "in vivo, 144 h", "in_short": "as §1"}, "[23]": {"tested_on": "Rattus norvegicus", "assay": "Effect on fatty acid composition in Wistar rat assessed as change in liver MUFA level at dose equivalent to 250 umol of tetradecylthioacetic acid, po after 6 days", "format": "functional", "in_short": "as §1"}, "[24]": {"tested_on": "Rattus norvegicus", "assay": "Effect on fatty acid composition in Wistar rat assessed as change in plasma LCn-6/18:2 level at dose equivalent to 85 umol of tetradecylthioacetic acid, po after 6 days", "format": "functional"}, "[25]": {"tested_on": "Rattus norvegicus", "assay": "Increase in [1-14C]palmitoyl-CoA oxidation in po dosed Wistar rat liver homogenate after 6 days", "format": "functional, organism-based", "in_short": "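Rats were dosed by gastric intubation for 6 days with 85 or 250 µmol TTA-equivalent in 0.5% CMC, with palmitic acid controls. Liver was homogenized in 0.25 M sucrose, 10 mM HEPES pH 7.4, 1 mM EDTA at 0-4 °C. Palmitoyl-CoA oxidation was read as acid-soluble products from [1-14C]-palmitoyl-CoA in the postnuclear fraction. Mean ± SD, n=5.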"}, "[26]": {"tested_on": "Rattus norvegicus", "assay": "Effect on fatty acid composition in Wistar rat assessed as change in plasma MUFA level at dose equivalent to 85 umol of tetradecylthioacetic acid, po after 6 days", "format": "functional"}, "[27]": {"tested_on": "Rattus norvegicus", "assay": "Effect on fatty acid composition in Wistar rat assessed as change in plasma 18;2, n-6 level at dose equivalent to 85 umol of tetradecylthioacetic acid, po after 6 days", "format": "functional"}, "[28]": {"tested_on": "Rattus norvegicus", "assay": "Plasma concentration in Wistar rat assessed as tetradecylthioacetic acid at dose equivalent to 250 umol of tetradecylthioacetic acid, po after 6 days", "format": "ADME, organism-based", "conditions": "in vivo, 144 h"}, "[29]": {"tested_on": "Rattus norvegicus", "assay": "Effect on fatty acid composition in Wistar rat assessed as change in liver LCn-6/18:2 level at dose equivalent to 250 umol of tetradecylthioacetic acid, po after 6 days", "format": "functional", "in_short": "as §1"}, "[30]": {"tested_on": "Rattus norvegicus", "assay": "Effect on fatty acid composition in Wistar rat assessed as change in liver LCn-6/18:2 level at dose equivalent to 85 umol of tetradecylthioacetic acid, po after 6 days", "format": "functional", "in_short": "as §1"}, "[31]": {"tested_on": "Rattus norvegicus", "assay": "Effect on fatty acid composition in Wistar rat assessed as change in plasma LCn-6/18:2 level at dose equivalent to 250 umol of tetradecylthioacetic acid, po after 6 days", "format": "functional"}, "[32]": {"tested_on": "Rattus norvegicus", "assay": "Effect on fatty acid composition in Wistar rat assessed as change in liver MUFA level at dose equivalent to 85 umol of tetradecylthioacetic acid, po after 6 days", "format": "functional", "in_short": "as §1"}, "[33]": {"tested_on": "Rattus norvegicus", "assay": "Plasma concentration in Wistar rat assessed as tetradecylthioacetic acid at dose equivalent to 85 umol of tetradecylthioacetic acid, po after 6 days", "format": "ADME, organism-based", "conditions": "in vivo, 144 h"}}, "data": [{"smiles": "CCCCCCCCCCCCCCSCC(=O)OCC(COC(=O)CSCCCCCCCCCCCCCC)OC(=O)CSCCCCCCCCCCCCCC", "note": "[TRITETRADECYLTHIOACETYL GLYCEROL]", "values": [{"measurement": "Activity", "setting": "[1]", "value": 5.18, "unit": "%"}, {"measurement": "Activity", "setting": "[2]", "value": "Dose-dependent effect"}, {"measurement": "Activity", "setting": "[3]", "value": 38.98, "unit": "%"}, {"measurement": "Activity", "setting": "[4]", "value": 18.25, "unit": "%"}, {"measurement": "Activity", "setting": "[5]", "value": 10.7, "unit": "%"}, {"measurement": "Activity", "setting": "[6]", "value": "Dose-dependent effect"}, {"measurement": "Activity", "setting": "[7]", "value": "Dose-dependent effect"}, {"measurement": "Activity", "setting": "[8]", "value": 2.35, "unit": "%"}, {"measurement": "Activity", "setting": "[9]", "value": 36.21, "unit": "%"}, {"measurement": "Activity", "setting": "[10]", "value": 11.28, "unit": "%"}, {"measurement": "Activity", "setting": "[11]", "value": "Dose-dependent effect"}, {"measurement": "Activity", "setting": "[12]", "value": 4.97, "unit": "%"}, {"measurement": "Activity", "setting": "[13]", "value": 39.82, "unit": "%"}, {"measurement": "Activity", "setting": "[14]", "value": 2.29, "unit": "%"}, {"measurement": "Activity", "setting": "[15]", "value": 28.73, "unit": "%"}, {"measurement": "Activity", "setting": "[16]", "value": 22.24, "unit": "%"}, {"measurement": "Activity", "setting": "[17]", "value": 21.63, "unit": "%"}, {"measurement": "Activity", "setting": "[18]", "value": "Dose-dependent effect"}, {"measurement": "Activity", "setting": "[19]", "value": 25.81, "unit": "%"}, {"measurement": "Activity", "setting": "[20]", "value": 34.67, "unit": "%"}, {"measurement": "Activity", "setting": "[21]", "value": 19.08, "unit": "%"}, {"measurement": "Drug uptake", "setting": "[22]", "value": 0.69, "unit": "%"}, {"measurement": "Drug uptake", "setting": "[22]; in the assay text read “equivalent to 250 umol” for “equivalent to 85 umol”", "value": 2.04, "unit": "%"}, {"measurement": "Activity", "setting": "[23]", "value": 15.91, "unit": "%"}, {"measurement": "Activity", "setting": "[24]", "value": 0.98, "unit": "%"}, {"measurement": "Activity", "setting": "[25]", "value": "Dose-dependent effect"}, {"measurement": "Activity", "setting": "[26]", "value": 21.8, "unit": "%"}, {"measurement": "Activity", "setting": "[27]", "value": 19.73, "unit": "%"}, {"measurement": "Drug uptake", "setting": "[28]", "value": 1.49, "unit": "%"}, {"measurement": "Activity", "setting": "[29]", "value": 2.7, "unit": "%"}, {"measurement": "Activity", "setting": "[30]", "value": 2.3, "unit": "%"}, {"measurement": "Activity", "setting": "[31]", "value": 1.22, "unit": "%"}, {"measurement": "Activity", "setting": "[32]", "value": 17.27, "unit": "%"}, {"measurement": "Drug uptake", "setting": "[33]", "value": 0.51, "unit": "%"}]}]}
